Laboratory results as given in ChEMBL document CHEMBL1255484, “In vitro activity of ACH-702, a new isothiazoloquinolone, against Nocardia brasiliensis compared with econazole and the carbapenems imipenem and meropenem alone or in combination with clavulanic acid” (Antimicrob Agents Chemother, 2010).
Converted amounts (≈) assume the structure as drawn.

Columns and labels:
Nocardia brasiliensis [1] = test: Antibacterial activity against Nocardia brasiliensis isolated from actinomycetoma patient by broth dilution method; format: functional
In short: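 CLSI M24-A broth microdilution on 30 N. brasiliensis isolates from human actinomycetoma, including HUJEG-1, identified biochemically and by 16S rRNA gene fragment sequencing. Ground colonies were suspended to 0.5 McFarland in cation-adjusted Mueller-Hinton broth, giving 1 × 10^4 to 5 × 10^4 CFU per well, and added to serial drug dilutions. Incubation was 3 days at 35°C. MIC is the lowest concentration giving total growth inhibition; MIC50/MIC90 are reported.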

[2] = Tmax in mouse plasma at 3.3 mg/kg, po; format: ADME, organism-based; set-up: dose 3.3 mg/kg, route oral
Mus musculus = test: Plasma concentration in mouse at 3.3 mg/kg, po; format: ADME, organism-based; set-up: dose 3.3 mg/kg, route oral; settings: in vivo
Nocardia brasiliensis [3] = test: Antibacterial activity against Nocardia brasiliensis isolated from actinomycetoma patient by broth dilution method in presence of clavulanic acid; format: functional
In short: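 Same CLSI M24-A broth microdilution: 30 human actinomycetoma N. brasiliensis isolates, cation-adjusted Mueller-Hinton broth, inoculum 1 × 10^4 to 5 × 10^4 CFU per well, 3 days at 35°C. Clavulanic acid at 0.25 μg/ml was added with each carbapenem dilution. Drug-free growth well; E. coli ATCC 25922 and S. aureus ATCC 29213 as external controls. MIC is total growth inhibition.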

An MIC50 (Nocardia brasiliensis [1]) of 0.125 µg/mL (≈ 0.289 µM) and an MIC90 (Nocardia brasiliensis [1]) of 0.5 µg/mL (≈ 1.16 µM) were found for `COc1c(N2CC[C@@H](C(C)(C)N)C2)c(F)cc2c(=O)c3c(=O)[nH]sc3n(C3CC3)c12` in this work.
An MIC50 (Nocardia brasiliensis [1]) of 2 µg/mL (≈ 5.24 µM), an MIC90 (Nocardia brasiliensis [1]) of 4 µg/mL (≈ 10.5 µM) and a Tmax [2] of 1 h were found for `Clc1ccc(COC(Cn2ccnc2)c2ccc(Cl)cc2Cl)cc1` (centres undefined) [ECONAZOLE] in this work. For the same molecule, the Cp (Mus musculus) was 230 ng/mL.
An MIC50 (Nocardia brasiliensis [1]) of 64 µg/mL (≈ 214 µM), an MIC90 (Nocardia brasiliensis [1]) of over 64 µg/mL and an MIC50 (Nocardia brasiliensis [3]) of 64 µg/mL were found for `C[C@@H](O)[C@H]1C(=O)N2C(C(=O)O)=C(SCCNC=N)C[C@H]12` [IMIPENEM ANHYDROUS] in this work. For the same molecule, the MIC90 (Nocardia brasiliensis [3]) was over 64 µg/mL.
An MIC50 (Nocardia brasiliensis [1]) of 2 µg/mL (≈ 5.22 µM), an MIC90 (Nocardia brasiliensis [1]) of 8 µg/mL (≈ 20.9 µM) and an MIC50 (Nocardia brasiliensis [3]) of 2 µg/mL were found for `C[C@@H](O)[C@H]1C(=O)N2C(C(=O)O)=C(S[C@@H]3CN[C@H](C(=O)N(C)C)C3)[C@H](C)[C@H]12` [MEROPENEM] in this work. It also gave an MIC90 (Nocardia brasiliensis [3]) of 8 µg/mL.
